Experimental data: ChEMBL document CHEMBL1208778, “Synthesis and anti-cancer activity of chalcone linked imidazolones” (2010)

How the values were obtained:
Type in all cases: functional
[1] = Growth inhibition of human RPMI8266 cells
Outline: (§1)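 Five-dose testing was run within the NCI (Bethesda) in vitro Anticancer Screen Program on a panel of 53 human tumour cell lines from nine cancer types. Growth inhibition is reported as GI50.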

[2] = tested on: K562; assay: Growth inhibition of human K562 cells; outline: as §1
[3] = tested on: A549; assay: Growth inhibition of human A549 cells; outline: as §1
[4] = tested on: EKVX; assay: Growth inhibition of human EKVX cells; outline: as §1
[5] = tested on: HOP-62; assay: Growth inhibition of human HOP62 cells; outline: as §1
[6] = tested on: HOP-92; assay: Growth inhibition of human HOP92 cells; outline: as §1
[7] = tested on: NCI-H226; assay: Growth inhibition of human NCI-H226 cells; outline: as §1
[8] = tested on: NCI-H23; assay: Growth inhibition of human NCI-H23 cells; outline: as §1
[9] = tested on: NCI-H322M; assay: Growth inhibition of human NCI-H322M cells; outline: as §1
[10] = tested on: NCI-H460; assay: Growth inhibition of human NCI-H460 cells; outline: as §1
[11] = tested on: NCI-H522; assay: Growth inhibition of human NCI-H522 cells; outline: as §1
[12] = tested on: COLO 205; assay: Growth inhibition of human COLO205 cells; outline: as §1
[13] = tested on: HCC 2998; assay: Growth inhibition of human HCC2998 cells; outline: as §1
[14] = tested on: HCT-116; assay: Growth inhibition of human HCT116 cells; outline: as §1
[15] = tested on: HCT-15; assay: Growth inhibition of human HCT15 cells; outline: as §1
[16] = tested on: HT-29; assay: Growth inhibition of human HT-29 cells; outline: as §1
[17] = tested on: KM12; assay: Growth inhibition of human KM12 cells; outline: as §1
[18] = tested on: SW-620; assay: Growth inhibition of human SW620 cells
Outline: (§2)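 Compounds that passed a preliminary screen were tested at five doses in the NCI (Bethesda) in vitro Anticancer Screen Program against a 53-line human tumour panel spanning leukemia, lung, colon, CNS, melanoma, ovarian, renal, prostate and breast. Growth inhibition is reported as GI50.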

[19] = tested on: SF-268; assay: Growth inhibition of human SF268 cells; outline: as §1
[20] = tested on: SF-295; assay: Growth inhibition of human SF295 cells; outline: as §1
[21] = tested on: SF-539; assay: Growth inhibition of human SF539 cells; outline: as §1
[22] = tested on: SNB-19; assay: Growth inhibition of human SNB19 cells; outline: as §2
[23] = tested on: SNB-75; assay: Growth inhibition of human SNB75 cells; outline: as §2
[24] = tested on: U-251; assay: Growth inhibition of human U251 cells; outline: as §2
[25] = tested on: A498; assay: Growth inhibition of human A498 cells; outline: as §1
[26] = tested on: 786-0; assay: Growth inhibition of human 786-0 cells; outline: as §1
[27] = tested on: ACHN; assay: Growth inhibition of human ACHN cells; outline: as §1
[28] = tested on: CAKI-1; assay: Growth inhibition of human Caki1 cells; outline: as §1
[29] = tested on: RXF 393; assay: Growth inhibition of human RXF393 cells; outline: as §1
[30] = tested on: SN12C; assay: Growth inhibition of human SN12C cells; outline: as §2
[31] = tested on: TK-10; assay: Growth inhibition of human TK10 cells; outline: as §2
[32] = tested on: UO-31; assay: Growth inhibition of human UO31 cells; outline: as §2
[33] = tested on: PC-3; assay: Growth inhibition of human PC3 cells; outline: as §1
[34] = tested on: OVCAR-3; assay: Growth inhibition of human OVCAR-3 cells; outline: as §1
[35] = tested on: OVCAR-4; assay: Growth inhibition of human OVCAR4 cells; outline: as §1
[36] = tested on: OVCAR-5; assay: Growth inhibition of human OVCAR5 cells; outline: as §1
[37] = tested on: OVCAR-8; assay: Growth inhibition of human OVCAR8 cells; outline: as §1
[38] = tested on: NCI/ADR-RES; assay: Growth inhibition of human NCI/ADR-RES cells; outline: as §1
[39] = tested on: SK-OV-3; assay: Growth inhibition of human SKOV3 cells; outline: as §2
[40] = tested on: MCF7; assay: Growth inhibition of human MCF7 cells; outline: as §1
[41] = tested on: MDA-MB-231; assay: Growth inhibition of human MDA-MB-231 cells; outline: as §1
[42] = Growth inhibition of human Hs 578T cells; outline: as §1
[43] = tested on: BT-549; assay: Growth inhibition of human BT549 cells; outline: as §1
[44] = tested on: T47D; assay: Growth inhibition of human T47D cells; outline: as §2
[45] = tested on: LOX IMVI; assay: Growth inhibition of human LOXIMVI cells; outline: as §1
[46] = tested on: Malme-3M; assay: Growth inhibition of human MALME-3M cells; outline: as §1
[47] = tested on: M14; assay: Growth inhibition of human M14 cells; outline: as §1
[48] = tested on: MDA-MB-435; assay: Growth inhibition of human MDA-MB-435 cells; outline: as §1
[49] = tested on: SK-MEL-2; assay: Growth inhibition of human SK-MEL-2 cells; outline: as §1
[50] = tested on: SK-MEL-28; assay: Growth inhibition of human SK-MEL-28 cells; outline: as §1
[51] = tested on: SK-MEL-5; assay: Growth inhibition of human SK-MEL-5 cells; outline: as §1
[52] = tested on: UACC-257; assay: Growth inhibition of human UACC257 cells; outline: as §2
[53] = tested on: UACC-62; assay: Growth inhibition of human UACC62 cells; outline: as §2
[54] = tested on: MCF7; assay: Cell cycle arrest in human MCF7 cells assessed as accumulation at G0 phase at 10 uM after 24 hrs by FACS analysis
Outline: (§3)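 MCF-7 breast carcinoma cells were exposed to 10 µM test compound for 24 h, with DMSO as the vehicle control. Cell-cycle distribution was read by FACS as the percentage of cells in G0, G1, S and G2/M.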

[55] = tested on: MCF7; assay: Cell cycle arrest in human MCF7 cells assessed as accumulation at G1 phase at 10 uM after 24 hrs by FACS analysis; outline: as §3
[56] = tested on: MCF7; assay: Cell cycle arrest in human MCF7 cells assessed as accumulation at S phase at 10 uM after 24 hrs by FACS analysis; outline: as §3
[57] = tested on: MCF7; assay: Cell cycle arrest in human MCF7 cells assessed as accumulation at G2/M phase at 10 uM after 24 hrs by FACS analysis; outline: as §3
[58] = tested on: MCF7; assay: Cell cycle arrest in human MCF7 cells assessed as accumulation at G0 phase at 30 uM after 24 hrs by FACS analysis
Outline: (§4)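 MCF-7 cells were treated at 30 µM for 24 h alongside a DMSO control. Fractions in G0, G1, S and G2/M phases were measured by FACS, and values are means of three experiments.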

[59] = tested on: MCF7; assay: Cell cycle arrest in human MCF7 cells assessed as accumulation at G1 phase at 30 uM after 24 hrs by FACS analysis; outline: as §4
[60] = tested on: MCF7; assay: Cell cycle arrest in human MCF7 cells assessed as accumulation at S phase at 30 uM after 24 hrs by FACS analysis; outline: as §4
[61] = tested on: MCF7; assay: Cell cycle arrest in human MCF7 cells assessed as accumulation at G2/M phase at 30 uM after 24 hrs by FACS analysis; outline: as §4

COc1ccc(-c2cn(-c3cccc(C(=O)/C=C/c4cc(OC)c(OC)c(OC)c4)c3)c(=O)[nH]2)cc1
GI50 [1]: 920 nM
GI50 [2]: 1270 nM
GI50 [3]: 11800 nM
GI50 [4]: 4200 nM
GI50 [5]: 5910 nM
GI50 [6]: 14900 nM
GI50 [7]: 35200 nM
GI50 [8]: 1630 nM
GI50 [9]: 2660 nM
GI50 [10]: 1560 nM
GI50 [11]: 1850 nM
GI50 [12]: 1840 nM
GI50 [13]: 1640 nM
GI50 [14]: 370 nM
GI50 [15]: 1380 nM
GI50 [16]: 1280 nM
GI50 [17]: 1420 nM
GI50 [18]: 450 nM
GI50 [19]: 3210 nM
GI50 [20]: 4950 nM
GI50 [21]: 2000 nM
GI50 [22]: 4380 nM
GI50 [23]: 4590 nM
GI50 [24]: 880 nM
GI50 [25]: 4210 nM
GI50 [26]: 1610 nM
GI50 [27]: 1820 nM
GI50 [28]: 3050 nM
GI50 [29]: 1920 nM
GI50 [30]: 3500 nM
GI50 [31]: 3040 nM
GI50 [32]: 1910 nM
GI50 [33]: 6220 nM
GI50 [34]: 1780 nM
GI50 [35]: 3570 nM
GI50 [36]: 2640 nM
GI50 [37]: 2530 nM
GI50 [38]: 1700 nM
GI50 [39]: 4600 nM
GI50 [40]: 440 nM
GI50 [41]: 5480 nM
GI50 [42]: 3390 nM
GI50 [43]: 2590 nM
GI50 [44]: 3840 nM
GI50 [45]: 720 nM
GI50 [46]: 1790 nM
GI50 [47]: 1850 nM
GI50 [48]: 1860 nM
GI50 [49]: 2630 nM
GI50 [50]: 2030 nM
GI50 [51]: 2030 nM
GI50 [52]: 3040 nM
GI50 [53]: 2060 nM
Activity [54]: 3.79%
Activity [55]: 60.66%
Activity [56]: 21.47%
Activity [57]: 14.08%
Activity [58]: 36.02%
Activity [59]: 46.02%
Activity [60]: 8.45%
Activity [61]: 9.51%

COc1cc(/C=C/C(=O)c2cccc(-n3cc(-c4ccccc4)[nH]c3=O)c2)cc(OC)c1OC
GI50 [1]: 620 nM
GI50 [2]: 500 nM
GI50 [3]: 4030 nM
GI50 [4]: 2300 nM
GI50 [5]: 4120 nM
GI50 [6]: 10800 nM
GI50 [7]: 14600 nM
GI50 [8]: 1430 nM
GI50 [9]: 2020 nM
GI50 [10]: 1400 nM
GI50 [11]: 950 nM
GI50 [12]: 1510 nM
GI50 [13]: 1260 nM
GI50 [14]: 330 nM
GI50 [15]: 1130 nM
GI50 [16]: 660 nM
GI50 [17]: 1370 nM
GI50 [18]: 390 nM
GI50 [19]: 1920 nM
GI50 [20]: 1900 nM
GI50 [21]: 1680 nM
GI50 [22]: 2350 nM
GI50 [23]: 4470 nM
GI50 [24]: 630 nM
GI50 [25]: 2650 nM
GI50 [26]: 1380 nM
GI50 [27]: 1600 nM
GI50 [28]: 1750 nM
GI50 [29]: 1710 nM
GI50 [30]: 2090 nM
GI50 [31]: 3020 nM
GI50 [32]: 1510 nM
GI50 [33]: 3260 nM
GI50 [34]: 1230 nM
GI50 [35]: 1880 nM
GI50 [36]: 1880 nM
GI50 [37]: 1620 nM
GI50 [38]: 1100 nM
GI50 [39]: 3270 nM
GI50 [40]: 310 nM
GI50 [41]: 2170 nM
GI50 [42]: 3410 nM
GI50 [43]: 1930 nM
GI50 [44]: 2190 nM
GI50 [45]: 480 nM
GI50 [46]: 1310 nM
GI50 [47]: 1350 nM
GI50 [48]: 1200 nM
GI50 [49]: 2060 nM
GI50 [50]: 1740 nM
GI50 [51]: 1400 nM
GI50 [52]: 1520 nM
GI50 [53]: 1520 nM
Activity [54]: 8.19%
Activity [55]: 54.85%
Activity [56]: 17.5%
Activity [57]: 19.46%
Activity [58]: 52.34%
Activity [59]: 39.08%
Activity [60]: 5.6%
Activity [61]: 3.02%
